Measured values as given in ChEMBL document CHEMBL1156883, “Low molecular weight antagonists of the myelin-associated glycoprotein: synthesis, docking, and biological evaluation” (J Med Chem, 2010).

Columns and labels:
[1] = molecular target: T1, Myelin-associated glycoprotein (Mus musculus) (UniProt P20917); assay: Inhibition of mouse MAGd1-3Fc expressed in CHO-Lec 3.2.8.1 cells by hepten inhibition assay relative to sodium-(2R,4S,5R,6R)-5-acetamido-2-(benzyloxy)-6-((1S,2R)-3-(4-chlorobenzamido)-1,2-dihydroxypropyl)-4-hydroxytetrahydro-2H-pyran-2-carboxylate; format: cell-based
T1 sequence (whole entry): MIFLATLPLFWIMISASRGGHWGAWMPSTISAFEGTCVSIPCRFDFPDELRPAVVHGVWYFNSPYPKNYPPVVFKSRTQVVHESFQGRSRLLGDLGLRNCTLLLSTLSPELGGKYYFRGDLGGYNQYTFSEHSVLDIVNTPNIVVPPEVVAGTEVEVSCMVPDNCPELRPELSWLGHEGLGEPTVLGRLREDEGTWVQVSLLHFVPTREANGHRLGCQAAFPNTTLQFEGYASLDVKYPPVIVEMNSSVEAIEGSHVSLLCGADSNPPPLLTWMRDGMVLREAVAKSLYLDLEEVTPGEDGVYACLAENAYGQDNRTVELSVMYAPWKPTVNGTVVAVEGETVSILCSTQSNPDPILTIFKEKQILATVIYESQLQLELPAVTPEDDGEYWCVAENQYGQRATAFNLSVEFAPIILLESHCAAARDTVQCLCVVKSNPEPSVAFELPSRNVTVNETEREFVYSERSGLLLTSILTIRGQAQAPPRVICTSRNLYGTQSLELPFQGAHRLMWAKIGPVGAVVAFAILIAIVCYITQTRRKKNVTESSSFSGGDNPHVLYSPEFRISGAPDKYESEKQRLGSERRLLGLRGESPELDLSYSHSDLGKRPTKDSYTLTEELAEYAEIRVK
Outline: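 Fetuin-coated microtiter plates. Murine MAGd1-3-Fc (from CHO-Lec 3.2.8.1, dialyzed into 10 mM phosphate pH 7.4) bound in the presence of 7-8 inhibitor concentrations, in triplicate. Bound protein detected with alkaline phosphatase-labeled anti-Fc, read as initial rate of fluorescein release from fluorescein diphosphate. IC50 from binding curves converted to rIC50. At least three independent titrations.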

[2] = molecular target: T2, Myelin-associated glycoprotein (Mus musculus, UniProt P20917); assay: Binding affinity to mouse MAGd1-3Fc expressed in CHO-Lec 3.2.8.1 cells by SPR analysis
T2 sequence (P20917 whole entry): T1 sequence (whole entry)
Outline: (§1)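 Murine MAGd1-3-Fc (purified from CHO-Lec 3.2.8.1 supernatant) captured at 30-40 μg/mL to about 2000 RU on protein A, which was amine-coupled to a CM5 chip. Runs at 25 °C, 20 μL/min, with 1 min injection and 1 min dissociation. Ten-fold dilution series in duplicate, double blank referenced. Negative sensorgrams mirrored; equilibrium KD.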

[3] = Octanol-water distribution coefficient, log D at pH 7.4 by shake-flask technique; format: physicochemical
[4] = molecular target: T1, Myelin-associated glycoprotein (Mus musculus); assay: Relative binding affinity to mouse MAGd1-3Fc expressed in CHO-Lec 3.2.8.1 cells by NMR analysis relative to compound 4
[5] = Stability in buffer solution at 37 degC after 19 hrs; format: physicochemical; details: read-out: Stability
[6] = Stability in artificial cerebrospinal fluid at 37 degC […]; format: physicochemical; details: read-out: Stability
[7] = molecular target: T2, Myelin-associated glycoprotein; assay: Binding affinity to mouse MAGd1-3Fc expressed in CHO-Lec 3.2.8.1 cells by biocore; format: cell-based; outline: as §1
[8] = molecular target: T2, Myelin-associated glycoprotein; assay: Binding affinity to mouse MAGd1-3Fc expressed in CHO-Lec 3.2.8.1 cells under carboxymethyl-dextran sodium salt condition by CM5 chip SPR analysis
Outline: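 Dextran (1 mg/mL) added to the running buffer to test nonspecific binding to the matrix. Murine MAGd1-3-Fc captured via protein A on a CM5 chip. Runs at 25 °C, 20 μL/min, 1 min injection and 1 min dissociation. Equilibrium KD from mirrored sensorgrams.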

[9] = molecular target: T2, Myelin-associated glycoprotein; assay: Binding affinity to mouse MAGd1-3Fc expressed in CHO-Lec 3.2.8.1 cells under HBS-EP condition by CM5 chip SPR analysis; outline: as §1
[10] = molecular target: T2, Myelin-associated glycoprotein; assay: Binding affinity to mouse MAGd1-3Fc expressed in CHO-Lec 3.2.8.1 cells under NaCl condition by CM5 chip SPR analysis
Outline: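 SPR on a CM5 chip with protein A-captured murine MAGd1-3-Fc. Salt was raised to 150-500 mM NaCl to exclude ionic repulsion. Runs at 25 °C, 20 μL/min, 1 min contact and 1 min dissociation, double blank referenced. Equilibrium KD from mirrored sensorgrams.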

[11] = molecular target: T2, Myelin-associated glycoprotein; assay: Binding affinity to mouse MAGd1-3Fc expressed in CHO-Lec 3.2.8.1 cells under HEPES condition by CM5 chip SPR analysis
Outline: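 Murine MAGd1-3-Fc captured on protein A on a CM5 chip. Running buffer carried 50 mM instead of 10 mM HEPES to raise buffer capacity. SPR at 25 °C, 20 μL/min, 1 min injection and 1 min dissociation, double blank referenced. KD taken at equilibrium from mirrored sensorgrams.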

[12] = molecular target: T2, Myelin-associated glycoprotein; assay: Binding affinity to mouse MAGd1-3Fc expressed in CHO-Lec 3.2.8.1 cells under HBS-EP condition by CM4 chip SPR analysis
Outline: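 Protein A was amine-coupled to a CM4 chip (lower carboxylate density) and murine MAGd1-3-Fc captured on it. Run in HBS-EP at 25 °C, 20 μL/min, with 1 min association and 1 min dissociation. Ten-fold dilution series in duplicate, double blank referenced. Negative sensorgrams mirrored to give equilibrium KD.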

Row | SMILES | Ratio [1] | Kd [2] [µM] | logD [3] | also measured
1 | CC(=O)N[C@H]1[C@H]([C@@H](O)[C@H](O)CNC(=O)c2ccc(Cl)cc2)O[C@@](OCc2ccc3ccccc3c2)(C(=O)O)C[C@@H]1O | 0.74 | 11.6 | 0.58 | –
2 | O=C(O)N[C@H]1[C@H]([C@H](O)[C@H](O)CNC(=O)c2ccc(Cl)cc2)O[C@@](O[C@H]2[C@@H](O)[C@@H](CO)O[C@@H](O[C@@H]3CCO[C@H](COCc4ccc(-c5ccccc5)cc4)[C@@H]3O)[C@@H]2O)(C(=O)O)C[C@@H]1O | 0.52 | 2.83 | – | –
3 | CC(=O)N[C@H]1[C@H]([C@@H](O)[C@H](O)CNC(=O)c2ccc(Cl)cc2)O[C@@](OCc2cccc(F)c2F)(C(=O)O)C[C@@H]1O | 0.3 | 2.4 | -0.27 | Ratio [4]: 34.4; remaining at 19 h [5]: 95%; remaining [6]: 95%
4 | CC(=O)N[C@H]1[C@H]([C@@H](O)[C@H](O)CNC(=O)c2ccc(Cl)cc2)O[C@@](OCc2ccc(F)cc2)(C(=O)O)C[C@@H]1O | 1.2 | 13 | -0.11 | –
5 | CC(=O)N[C@H]1[C@H]([C@@H](O)[C@H](O)CNC(=O)c2ccc(Cl)cc2)O[C@@](OCc2cccc(Cl)c2Cl)(C(=O)O)C[C@@H]1O | 0.5 | 4.3 | 0.53 | –
6 | O=C(NC[C@@H](O)[C@H](O)[C@@H]1O[C@@](OCc2cccc(F)c2F)(C(=O)O)C[C@H](O)[C@H]1NC(=O)C1CCC1)c1ccc(Cl)cc1 | 0.14 | 5.8 | 0.75 | –
7 | CC(=O)N[C@H]1[C@H]([C@@H](O)[C@H](O)CNC(=O)c2ccc(Cl)c(Cl)c2)O[C@@](OCc2ccccc2)(C(=O)O)C[C@@H]1O | 1.61 | 19.2 | – | –
8 | CS(=O)(=O)N[C@H]1[C@H]([C@@H](O)[C@H](O)CNC(=O)c2ccc(Cl)cc2)O[C@@](OCc2cccc(F)c2F)(C(=O)O)C[C@@H]1O | 0.6 | 17 | -0.17 | –
9 | O=C(NC[C@@H](O)[C@H](O)[C@@H]1O[C@@](OCc2cccc(F)c2F)(C(=O)O)C[C@H](O)[C@H]1NS(=O)(=O)c1ccccc1[N+](=O)[O-])c1ccc(Cl)cc1 | 0.05 | 1.4 | 0.87 | –
10 | O=C(CCl)N[C@H]1[C@H]([C@@H](O)[C@H](O)CNC(=O)c2ccc(Cl)cc2)O[C@@](OCc2cccc(F)c2F)(C(=O)O)C[C@@H]1O | 0.07 | 2.1 | 0.35 | –
11 | CC(=O)N[C@H]1[C@H]([C@@H](O)[C@H](O)CNC(=O)c2ccc(Cl)cc2)O[C@@](OCc2ccc(Cl)cc2)(C(=O)O)C[C@@H]1O | 1.3 | 15 | 0.36 | –
12 | CO[C@]1(C(=O)O)C[C@H](O)[C@@H](NC(C)=O)[C@H]([C@@H](O)[C@H](O)CNC(=O)c2ccccc2)O1 | 18 | 137 | – | Kd [7]: 137 µM
13 | CC(=O)N[C@H]1[C@H]([C@@H](O)[C@H](O)CNC(=O)c2ccccc2)O[C@@](OCc2ccccc2)(C(=O)O)C[C@@H]1O | 1.5 | 26 | – | Kd [8]: 17.8 µM; Kd [9]: 21.8 µM; Kd [10]: 14.9 µM; Kd [11]: 17.6 µM; Kd [12]: 20 µM
14 | O=C(NC[C@@H](O)[C@H](O)[C@@H]1O[C@@](OCc2cccc(F)c2F)(C(=O)O)C[C@H](O)[C@H]1NC(=O)C1CC1)c1ccc(Cl)cc1 | 0.1 | 4.1 | 0.31 | –
15 | CC(=O)N[C@H]1[C@H]([C@@H](O)[C@H](O)CNC(=O)c2ccc(Cl)cc2)O[C@@](OCc2ccccc2)(C(=O)O)C[C@@H]1O | 1 | 17 | – | –
16 | CC(=O)N[C@H]1[C@H]([C@@H](O)[C@H](O)CNC(=O)c2cccc(Cl)c2)O[C@@](OCc2ccccc2)(C(=O)O)C[C@@H]1O | 2.65 | 33.9 | – | –
17 | CC(=O)N[C@H]1[C@H]([C@@H](O)[C@H](O)CNC(=O)c2ccccc2)O[C@@](OCc2c[nH]nn2)(C(=O)O)C[C@@H]1O | 0.74 | 11.7 | – | –
18 | COCC(=O)N[C@H]1[C@H]([C@@H](O)[C@H](O)CNC(=O)c2ccc(Cl)cc2)O[C@@](OCc2cccc(F)c2F)(C(=O)O)C[C@@H]1O | 0.14 | 2.3 | 0.06 | –
19 | O=C(CF)N[C@H]1[C@H]([C@@H](O)[C@H](O)CNC(=O)c2ccc(Cl)cc2)O[C@@](OCc2cccc(F)c2F)(C(=O)O)C[C@@H]1O | 0.02 | 0.5 | -0.26 | remaining at 19 h [5]: 95%; remaining [6]: 95%
20 | CC(=O)N[C@H]1[C@H]([C@@H](O)[C@H](O)CNC(=O)c2ccc(Cl)cc2)O[C@@](OCc2c(F)c(F)c(F)c(F)c2F)(C(=O)O)C[C@@H]1O | 0.26 | 6.1 | -0.11 | –
